Activity calls are given as the source filed them. The calls are words filed in the database; no cut-off is given here.
Tests used:
[1] = biological target: Cannabinoid receptor 2 (Homo sapiens) (UniProt P34972); test: Inhibition of CB2 receptor in HL60 cells assessed as inhibition of ERK1/2 phosphorylation after 15 mins by Western blotting analysis; format: cell-based; conditions: HL-60
[2] = biological target: Cannabinoid receptor 1 (Mus musculus, UniProt P47746); test: Displacement of [3H]-CP55940 from CD1 mouse brain (minus cerebellum) CB1 receptor by liquid scintillation counting; format: tissue-based
How it was run: (§1)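 Male CD1 mouse tissue homogenised in ice-cold TME buffer (50 mM Tris–HCl, 1 mM EDTA, 3.0 mM MgCl2, pH 7.4); membranes (30–80 µg protein) incubated with 0.5–1 nM [3H]-CP-55,940, 1 h, 30 °C, with 5 mg/mL fatty acid-free BSA. Non-specific binding with 1 µM CP-55,940. GF/C filtration. Triplicate, ≥5 independent experiments; IC50 by sigmoid fit converted to Ki.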

[3] = biological target: Cannabinoid receptor 2 (Mus musculus, UniProt P47936); test: Displacement of [3H]-CP55940 from CD1 mouse spleen CB2 receptor by liquid scintillation counting; how it was run: as §1
[4] = species on record: Mus musculus; test: Selectivity ratio of Ki for CD1 mouse brain (minus cerebellum) CB1 receptor to Ki for CD1 mouse spleen CB2 receptor; format: tissue-based

Cannabinoid receptor 2, sequence (P47936 whole entry): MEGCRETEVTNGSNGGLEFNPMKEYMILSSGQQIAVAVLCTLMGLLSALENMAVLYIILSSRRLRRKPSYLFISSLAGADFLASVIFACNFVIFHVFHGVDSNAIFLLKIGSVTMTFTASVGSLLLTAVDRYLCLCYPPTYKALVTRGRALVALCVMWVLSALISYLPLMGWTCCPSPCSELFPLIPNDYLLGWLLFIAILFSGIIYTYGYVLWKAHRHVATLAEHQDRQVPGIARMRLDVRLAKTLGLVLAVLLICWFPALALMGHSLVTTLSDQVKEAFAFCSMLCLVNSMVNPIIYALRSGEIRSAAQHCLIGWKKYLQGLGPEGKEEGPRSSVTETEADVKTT
Cannabinoid receptor 1, sequence (P47746 whole entry): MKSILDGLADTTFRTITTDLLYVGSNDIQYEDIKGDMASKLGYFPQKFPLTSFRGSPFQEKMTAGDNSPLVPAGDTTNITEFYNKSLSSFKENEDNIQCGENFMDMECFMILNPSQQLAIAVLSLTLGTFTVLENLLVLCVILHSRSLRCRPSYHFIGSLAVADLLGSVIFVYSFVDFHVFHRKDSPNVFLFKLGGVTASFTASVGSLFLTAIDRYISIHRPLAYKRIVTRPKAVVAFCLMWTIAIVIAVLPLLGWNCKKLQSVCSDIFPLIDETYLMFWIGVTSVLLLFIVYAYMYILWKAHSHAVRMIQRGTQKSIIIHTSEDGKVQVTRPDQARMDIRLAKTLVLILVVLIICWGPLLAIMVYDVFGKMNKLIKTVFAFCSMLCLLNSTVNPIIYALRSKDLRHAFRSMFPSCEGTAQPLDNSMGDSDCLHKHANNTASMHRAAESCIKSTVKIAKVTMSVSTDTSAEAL
Cannabinoid receptor 2 (Homo sapiens), sequence (P34972 whole entry): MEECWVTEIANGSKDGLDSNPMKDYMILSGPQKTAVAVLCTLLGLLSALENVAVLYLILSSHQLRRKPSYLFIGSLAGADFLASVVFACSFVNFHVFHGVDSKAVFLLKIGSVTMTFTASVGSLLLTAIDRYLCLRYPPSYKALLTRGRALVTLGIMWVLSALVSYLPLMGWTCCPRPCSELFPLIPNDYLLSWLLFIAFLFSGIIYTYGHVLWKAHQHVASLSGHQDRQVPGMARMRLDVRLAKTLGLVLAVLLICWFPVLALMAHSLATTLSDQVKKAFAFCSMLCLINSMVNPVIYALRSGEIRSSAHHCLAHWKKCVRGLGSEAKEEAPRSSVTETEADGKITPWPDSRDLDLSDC

SMILES	inhibition [1]	Ki [2] [nM]	Ki [3] [nM]	Ratio Ki [4]
Cc1c(C(=O)c2cccc3ccccc23)c2cccc3c2n1[C@H](CN1CCOCC1)CO3	Active	–	–	–
Cc1ccc(Cn2nc(C(=O)NN3CCOCC3)c3c2-c2c(C)csc2C3)cc1	Active	4500	1760	2.6
Cc1cc2c(s1)Cc1c(C(=O)NN3CCCC3)nn(-c3ccc(Cl)cc3Cl)c1-2	Active	1390	38.3	36.2
Cc1csc2c1-c1c(c(C(=O)NC3C[C@@H](C)CC[C@@H]3C(C)C)nn1-c1ccc(Cl)cc1Cl)C2 (stereo partly specified)	Active	3260	6.7	486
Cc1ccc(Cn2nc(C(=O)NN3CCCCCC3)c3c2-c2c(C)csc2C3)cc1	Active	1280	69	18.5
Cc1csc2c1-c1c(c(C(=O)NN3CCCC3)nn1-c1ccc(Cl)cc1Cl)C2	Active	4730	817	5.8
Cc1ccc(Cn2nc(C(=O)NN3CCCC3)c3c2-c2c(C)csc2C3)cc1	Active	4500	515	8.7
Cc1cc2c(s1)Cc1c(C(=O)NN3CCCCC3)nn(-c3ccc(Cl)cc3Cl)c1-2	Active	440	2.3	191
Cc1ccc(Cn2nc(C(=O)NC3C[C@@H](C)CC[C@@H]3C(C)C)c3c2-c2c(C)csc2C3)cc1 (stereo partly specified)	Active	160	2.7	59.3
Cc1ccc(Cn2nc(C(=O)NC3C[C@@H](C)CC[C@@H]3C(C)C)c3c2-c2cc(C)sc2C3)cc1 (stereo partly specified)	Active	180	4.8	37.5
Cc1ccc(Cn2nc(C(=O)NC3CCCCC3)c3c2-c2c(C)csc2C3)cc1	Active	1980	191	10.4
Cc1csc2c1-c1c(c(C(=O)NN3CCCCC3)nn1-c1ccc(Cl)cc1Cl)C2	Active	3920	578	6.8
Cc1cc2c(s1)Cc1c(C(=O)NC3C[C@@H](C)CC[C@@H]3C(C)C)nn(-c3ccc(Cl)cc3Cl)c1-2 (stereo partly specified)	Active	6.5	5.1	1.3
Cc1ccc(Cn2nc(C(=O)NN3CCCCC3)c3c2-c2c(C)csc2C3)cc1	Active	377	125	3
Cc1csc2c1-c1c(c(C(=O)NC3C(C)(C)C4CC[C@@]3(C)C4)nn1-c1ccc(Cl)cc1Cl)C2 (stereo partly specified)	Active	2240	5.3	424
Cc1cc2c(s1)Cc1c(C(=O)NN3CCCCCC3)nn(-c3ccc(Cl)cc3Cl)c1-2	Active	442	1.1	402
Cc1ccc(Cn2nc(C(=O)NC3C(C)(C)C4CC[C@@]3(C)C4)c3c2-c2c(C)csc2C3)cc1 (stereo partly specified)	Active	420	2.4	175
Cc1csc2c1-c1c(c(C(=O)NC3CCCCC3)nn1-c1ccc(Cl)cc1Cl)C2	Active	3080	501	6.1
Cc1csc2c1-c1c(c(C(=O)NN3CCOCC3)nn1-c1ccc(Cl)cc1Cl)C2	Active	4700	747	6.3
Cc1csc2c1-c1c(c(C(=O)NN3CCCCCC3)nn1-c1ccc(Cl)cc1Cl)C2	Active	3800	321	11.8
Cc1cc2c(s1)Cc1c(C(=O)NC3CCCCC3)nn(-c3ccc(Cl)cc3Cl)c1-2	Active	447	7.2	62.1

— ChEMBL document CHEMBL3351751, “Tricyclic pyrazoles part 7. Discovery of potent and selective dihydrothienocyclopentapyrazole derived CB2 ligands” (Eur J Med Chem, 2014)
